ChEMBL document CHEMBL3044632, “Synthesis, crystal structure, and biological activity of 4-methyl-1,2,3-thiadiazole-containing 1,2,4-triazolo[3,4-b][1,3,4]thiadiazoles” (J Agric Food Chem, 2010)

test system: Thanatephorus cucumeris; experiment: Fungicide activity against Thanatephorus cucumeris assessed as growth inhibition at 50 ug/mL at 24 to 26 degC measured after 2 days; type: functional; settings: 48 h, read-out: GI

Compound | inhibition of growth at 50 µg/mL [%]
Cc1nnsc1C1=NNC2SC(c3cccc(F)c3)=NN12 (stereo unspecified) | 32.8
COc1ccccc1C1=NN2C(c3snnc3C)=NNC2S1 (stereo unspecified) | 32.8
Cc1nnsc1C1=NNC2SC(C(C)(C)C)=NN12 (stereo unspecified) | 56.7
Cc1nnsc1C1=NNC2SC(c3c(-c4ccccc4)noc3C)=NN12 (stereo unspecified) | 25.4
Cc1nnsc1C1=NNC2SC(/C=C/c3ccccc3)=NN12 (stereo unspecified) | 33.3
Cc1nnsc1C1=NNC2SC(c3ccco3)=NN12 (stereo unspecified) | 45.1
Cc1nnsc1C1=NNC2SC(c3ccc([N+](=O)[O-])cc3)=NN12 (stereo unspecified) | 32.4
CCCC1=NN2C(c3snnc3C)=NNC2S1 (stereo unspecified) | 77.8
Cc1nnsc1C1=NNC2SC(c3cccc(OC(F)(F)F)c3)=NN12 (stereo unspecified) | 35.2

test system: Tobacco mosaic virus; experiment: Antiviral activity against Tobacco mosaic virus (TMV) infected leaves assessed as viral inhibition at 100 ug/mL at 25 degC for 72 hr; type: functional; settings: not given
Outline: (§1)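 Systemic acquired resistance induction was assayed in a tobacco–TMV system. The antivirus inhibition ratio was calculated from the average number of viral lesions on inoculated leaves, relative to the corresponding control.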

Compound | inhibition at 100 µg/mL [%]
Cc1nnsc1C1=NNC2SC(c3cccc(F)c3)=NN12 (stereo unspecified) | 24.2
Cc1nnsc1C1=NNC2SC(/C=C/c3ccccc3)=NN12 (stereo unspecified) | 16.7
Cc1nnsc1C1=NNC2SC(c3ccco3)=NN12 (stereo unspecified) | 20
Cc1nnsc1C1=NNC2SC(c3ccc([N+](=O)[O-])cc3)=NN12 (stereo unspecified) | 16.7
Cc1nnsc1C1=NNC2SC(c3cccc(OC(F)(F)F)c3)=NN12 (stereo unspecified) | 30

test system: Colletotrichum lagenaria; experiment: Fungicide activity against Colletotrichum lagenaria assessed as growth inhibition at 50 ug/mL at 24 to 26 degC measured after 2 days; type: functional; settings: 48 h, read-out: GI

Compound | inhibition of growth at 50 µg/mL [%]
Cc1nnsc1C1=NNC2SC(c3cccc(F)c3)=NN12 (stereo unspecified) | 0
COc1ccccc1C1=NN2C(c3snnc3C)=NNC2S1 (stereo unspecified) | 27.3
Cc1nnsc1C1=NNC2SC(C(C)(C)C)=NN12 (stereo unspecified) | 5.88
Cc1nnsc1C1=NNC2SC(c3c(-c4ccccc4)noc3C)=NN12 (stereo unspecified) | 13.6
Cc1nnsc1C1=NNC2SC(/C=C/c3ccccc3)=NN12 (stereo unspecified) | 26.9
Cc1nnsc1C1=NNC2SC(c3ccco3)=NN12 (stereo unspecified) | 0
Cc1nnsc1C1=NNC2SC(c3ccc([N+](=O)[O-])cc3)=NN12 (stereo unspecified) | 13.8
CCCC1=NN2C(c3snnc3C)=NNC2S1 (stereo unspecified) | 50
Cc1nnsc1C1=NNC2SC(c3cccc(OC(F)(F)F)c3)=NN12 (stereo unspecified) | 13.8

test system: Tobacco mosaic virus; experiment: Antiviral activity against Tobacco mosaic virus (TMV) infected leaves assessed as viral inhibition at 50 ug/mL at 25 degC for 72 hr; type: functional; settings: not given; outline: as §1

Compound | inhibition at 50 µg/mL [%]
COc1ccccc1C1=NN2C(c3snnc3C)=NNC2S1 (stereo unspecified) | 40
Cc1nnsc1C1=NNC2SC(C(C)(C)C)=NN12 (stereo unspecified) | 7.89
Cc1nnsc1C1=NNC2SC(c3c(-c4ccccc4)noc3C)=NN12 (stereo unspecified) | 14.6
CCCC1=NN2C(c3snnc3C)=NNC2S1 (stereo unspecified) | 0

test system: Botryosphaeria berengeriana; experiment: Fungicide activity against Botryosphaeria berengeriana assessed as growth inhibition at 50 ug/mL at 24 to 26 degC measured after 2 days; type: functional; settings: 48 h, read-out: GI

Compound | inhibition of growth at 50 µg/mL [%]
Cc1nnsc1C1=NNC2SC(c3cccc(F)c3)=NN12 (stereo unspecified) | 54.1
COc1ccccc1C1=NN2C(c3snnc3C)=NNC2S1 (stereo unspecified) | 24.4
Cc1nnsc1C1=NNC2SC(C(C)(C)C)=NN12 (stereo unspecified) | 17.7
Cc1nnsc1C1=NNC2SC(c3c(-c4ccccc4)noc3C)=NN12 (stereo unspecified) | 8.9
Cc1nnsc1C1=NNC2SC(/C=C/c3ccccc3)=NN12 (stereo unspecified) | 40.5
Cc1nnsc1C1=NNC2SC(c3ccco3)=NN12 (stereo unspecified) | 29
Cc1nnsc1C1=NNC2SC(c3ccc([N+](=O)[O-])cc3)=NN12 (stereo unspecified) | 34.9
CCCC1=NN2C(c3snnc3C)=NNC2S1 (stereo unspecified) | 40.5
Cc1nnsc1C1=NNC2SC(c3cccc(OC(F)(F)F)c3)=NN12 (stereo unspecified) | 25.6

test system: Fusarium graminearum; experiment: Fungicide activity against Fusarium graminearum assessed as growth inhibition at 50 ug/mL at 24 to 26 degC measured after 2 days; type: functional; settings: 48 h, read-out: GI

Compound | inhibition of growth at 50 µg/mL [%]
Cc1nnsc1C1=NNC2SC(c3cccc(F)c3)=NN12 (stereo unspecified) | 40.5
COc1ccccc1C1=NN2C(c3snnc3C)=NNC2S1 (stereo unspecified) | 18.2
Cc1nnsc1C1=NNC2SC(c3c(-c4ccccc4)noc3C)=NN12 (stereo unspecified) | 27.3
Cc1nnsc1C1=NNC2SC(/C=C/c3ccccc3)=NN12 (stereo unspecified) | 17.5
Cc1nnsc1C1=NNC2SC(c3ccc([N+](=O)[O-])cc3)=NN12 (stereo unspecified) | 11.9
CCCC1=NN2C(c3snnc3C)=NNC2S1 (stereo unspecified) | 75
Cc1nnsc1C1=NNC2SC(c3cccc(OC(F)(F)F)c3)=NN12 (stereo unspecified) | 4.8

test system: Alternaria solani; experiment: Fungicide activity against Alternaria solani assessed as growth inhibition at 50 ug/mL at 24 to 26 degC measured after 2 days; type: functional; settings: 48 h, read-out: GI

Compound | inhibition of growth at 50 µg/mL [%]
Cc1nnsc1C1=NNC2SC(c3cccc(F)c3)=NN12 (stereo unspecified) | 37.1
COc1ccccc1C1=NN2C(c3snnc3C)=NNC2S1 (stereo unspecified) | 30
Cc1nnsc1C1=NNC2SC(C(C)(C)C)=NN12 (stereo unspecified) | 16.7
Cc1nnsc1C1=NNC2SC(c3c(-c4ccccc4)noc3C)=NN12 (stereo unspecified) | 33.3
Cc1nnsc1C1=NNC2SC(/C=C/c3ccccc3)=NN12 (stereo unspecified) | 31.3
Cc1nnsc1C1=NNC2SC(c3ccco3)=NN12 (stereo unspecified) | 43.3
Cc1nnsc1C1=NNC2SC(c3ccc([N+](=O)[O-])cc3)=NN12 (stereo unspecified) | 26.7
CCCC1=NN2C(c3snnc3C)=NNC2S1 (stereo unspecified) | 34.4
Cc1nnsc1C1=NNC2SC(c3cccc(OC(F)(F)F)c3)=NN12 (stereo unspecified) | 23.7

test system: Botrytis cinerea; experiment: Fungicide activity against Botryotinia fuckeliana assessed as growth inhibition at 50 ug/mL at 24 to 26 degC measured after 2 days; type: functional; settings: 48 h, read-out: GI

Compound | inhibition of growth at 50 µg/mL [%]
Cc1nnsc1C1=NNC2SC(c3cccc(F)c3)=NN12 (stereo unspecified) | 75
COc1ccccc1C1=NN2C(c3snnc3C)=NNC2S1 (stereo unspecified) | 50
Cc1nnsc1C1=NNC2SC(c3c(-c4ccccc4)noc3C)=NN12 (stereo unspecified) | 46.2
Cc1nnsc1C1=NNC2SC(/C=C/c3ccccc3)=NN12 (stereo unspecified) | 81.8
Cc1nnsc1C1=NNC2SC(c3ccc([N+](=O)[O-])cc3)=NN12 (stereo unspecified) | 60
CCCC1=NN2C(c3snnc3C)=NNC2S1 (stereo unspecified) | 84.9
Cc1nnsc1C1=NNC2SC(c3cccc(OC(F)(F)F)c3)=NN12 (stereo unspecified) | 68.9

test system: Nicotiana tabacum; experiment: Phytotoxicity against Nicotiana tabacum (tobacco) plant at 50 to 500 ug/mL; type: organism-based; settings: in vivo

Compound | Activity
Cc1nnsc1C1=NNC2SC(c3cccc(F)c3)=NN12 (stereo unspecified) | Toxic
COc1ccccc1C1=NN2C(c3snnc3C)=NNC2S1 (stereo unspecified) | Toxic
Cc1nnsc1C1=NNC2SC(C(C)(C)C)=NN12 (stereo unspecified) | Toxic
Cc1nnsc1C1=NNC2SC(c3c(-c4ccccc4)noc3C)=NN12 (stereo unspecified) | Toxic
Cc1nnsc1C1=NNC2SC(/C=C/c3ccccc3)=NN12 (stereo unspecified) | Toxic
Cc1nnsc1C1=NNC2SC(c3ccco3)=NN12 (stereo unspecified) | Toxic
Cc1nnsc1C1=NNC2SC(c3ccc([N+](=O)[O-])cc3)=NN12 (stereo unspecified) | Toxic
CCCC1=NN2C(c3snnc3C)=NNC2S1 (stereo unspecified) | Toxic
Cc1nnsc1C1=NNC2SC(c3cccc(OC(F)(F)F)c3)=NN12 (stereo unspecified) | Toxic

test system: Fusarium oxysporum; experiment: Fungicide activity against Fusarium oxysporum assessed as growth inhibition at 50 ug/mL at 24 to 26 degC measured after 2 days; type: functional; settings: 48 h, read-out: GI

Compound | inhibition of growth at 50 µg/mL [%]
Cc1nnsc1C1=NNC2SC(c3cccc(F)c3)=NN12 (stereo unspecified) | 10
COc1ccccc1C1=NN2C(c3snnc3C)=NNC2S1 (stereo unspecified) | 17.2
Cc1nnsc1C1=NNC2SC(C(C)(C)C)=NN12 (stereo unspecified) | 13.9
Cc1nnsc1C1=NNC2SC(c3c(-c4ccccc4)noc3C)=NN12 (stereo unspecified) | 13.8
Cc1nnsc1C1=NNC2SC(/C=C/c3ccccc3)=NN12 (stereo unspecified) | 9.1
Cc1nnsc1C1=NNC2SC(c3ccco3)=NN12 (stereo unspecified) | 22.2
Cc1nnsc1C1=NNC2SC(c3ccc([N+](=O)[O-])cc3)=NN12 (stereo unspecified) | 20.9
CCCC1=NN2C(c3snnc3C)=NNC2S1 (stereo unspecified) | 93
Cc1nnsc1C1=NNC2SC(c3cccc(OC(F)(F)F)c3)=NN12 (stereo unspecified) | 18.6

test system: Mycosphaerella arachidis; experiment: Fungicide activity against Mycosphaerella arachidis assessed as growth inhibition at 50 ug/mL at 24 to 26 degC measured after 2 days; type: functional; settings: 48 h, read-out: GI

Compound | inhibition of growth at 50 µg/mL [%]
Cc1nnsc1C1=NNC2SC(c3cccc(F)c3)=NN12 (stereo unspecified) | 23.5
COc1ccccc1C1=NN2C(c3snnc3C)=NNC2S1 (stereo unspecified) | 25
Cc1nnsc1C1=NNC2SC(C(C)(C)C)=NN12 (stereo unspecified) | 36.4
Cc1nnsc1C1=NNC2SC(c3c(-c4ccccc4)noc3C)=NN12 (stereo unspecified) | 30
Cc1nnsc1C1=NNC2SC(/C=C/c3ccccc3)=NN12 (stereo unspecified) | 27.6
Cc1nnsc1C1=NNC2SC(c3ccco3)=NN12 (stereo unspecified) | 36.4
Cc1nnsc1C1=NNC2SC(c3ccc([N+](=O)[O-])cc3)=NN12 (stereo unspecified) | 30.8
CCCC1=NN2C(c3snnc3C)=NNC2S1 (stereo unspecified) | 62.1
Cc1nnsc1C1=NNC2SC(c3cccc(OC(F)(F)F)c3)=NN12 (stereo unspecified) | 23.1

test system: Phytophthora infestans; experiment: Fungicide activity against Phytophthora infestans assessed as growth inhibition at 50 ug/mL at 24 to 26 degC measured after 2 days; type: functional; settings: 48 h, read-out: GI

Compound | inhibition of growth at 50 µg/mL [%]
Cc1nnsc1C1=NNC2SC(c3cccc(F)c3)=NN12 (stereo unspecified) | 0
COc1ccccc1C1=NN2C(c3snnc3C)=NNC2S1 (stereo unspecified) | 11.1
Cc1nnsc1C1=NNC2SC(C(C)(C)C)=NN12 (stereo unspecified) | 14.7
Cc1nnsc1C1=NNC2SC(c3c(-c4ccccc4)noc3C)=NN12 (stereo unspecified) | 7.4
Cc1nnsc1C1=NNC2SC(/C=C/c3ccccc3)=NN12 (stereo unspecified) | 18.2
Cc1nnsc1C1=NNC2SC(c3ccco3)=NN12 (stereo unspecified) | 14.7
Cc1nnsc1C1=NNC2SC(c3ccc([N+](=O)[O-])cc3)=NN12 (stereo unspecified) | 22.2
CCCC1=NN2C(c3snnc3C)=NNC2S1 (stereo unspecified) | 75.8
Cc1nnsc1C1=NNC2SC(c3cccc(OC(F)(F)F)c3)=NN12 (stereo unspecified) | 17.8

test system: Cercospora beticola; experiment: Fungicide activity against Cercospora beticola assessed as growth inhibition at 50 ug/mL at 24 to 26 degC measured after 2 days; type: functional; settings: 48 h, read-out: GI

Compound | inhibition of growth at 50 µg/mL [%]
Cc1nnsc1C1=NNC2SC(c3cccc(F)c3)=NN12 (stereo unspecified) | 27.3
COc1ccccc1C1=NN2C(c3snnc3C)=NNC2S1 (stereo unspecified) | 30
Cc1nnsc1C1=NNC2SC(C(C)(C)C)=NN12 (stereo unspecified) | 23.8
Cc1nnsc1C1=NNC2SC(c3c(-c4ccccc4)noc3C)=NN12 (stereo unspecified) | 10
Cc1nnsc1C1=NNC2SC(/C=C/c3ccccc3)=NN12 (stereo unspecified) | 13.3
Cc1nnsc1C1=NNC2SC(c3ccco3)=NN12 (stereo unspecified) | 42.9
Cc1nnsc1C1=NNC2SC(c3ccc([N+](=O)[O-])cc3)=NN12 (stereo unspecified) | 14.3
CCCC1=NN2C(c3snnc3C)=NNC2S1 (stereo unspecified) | 33.3
Cc1nnsc1C1=NNC2SC(c3cccc(OC(F)(F)F)c3)=NN12 (stereo unspecified) | 35.7

test system: Tobacco mosaic virus; experiment: Antiviral activity against Tobacco mosaic virus (TMV) infected leaves assessed as viral inhibition at 500 ug/mL at 25 degC for 72 hr; type: functional; settings: not given; outline: as §1

Compound | inhibition at 500 µg/mL [%]
Cc1nnsc1C1=NNC2SC(c3cccc(F)c3)=NN12 (stereo unspecified) | 30.7
Cc1nnsc1C1=NNC2SC(/C=C/c3ccccc3)=NN12 (stereo unspecified) | 27.8
Cc1nnsc1C1=NNC2SC(c3ccco3)=NN12 (stereo unspecified) | 23.5
Cc1nnsc1C1=NNC2SC(c3ccc([N+](=O)[O-])cc3)=NN12 (stereo unspecified) | 52.9
Cc1nnsc1C1=NNC2SC(c3cccc(OC(F)(F)F)c3)=NN12 (stereo unspecified) | 37.5

test system: Puccinia triticina; experiment: Fungicide activity against Puccinia triticina assessed as growth inhibition at 50 ug/mL at 24 to 26 degC measured after 2 days; type: functional; settings: 48 h, read-out: GI

Compound | inhibition of growth at 50 µg/mL [%]
Cc1nnsc1C1=NNC2SC(C(C)(C)C)=NN12 (stereo unspecified) | 26.3
Cc1nnsc1C1=NNC2SC(c3ccco3)=NN12 (stereo unspecified) | 21
